High-throughput results deposited in PubChem BioAssay by several laboratories.
The list is not random: actives were taken first. Their share in the collection is about 3%.
RAM inhibit = inhibitors of the yeast RAM network | S. cerevisiae dse1pr::URA3 reporter, 5-FOA growth OD615, 2 d; analog-sensitive cbk1-as2 kinase mutant strain | 190,000 tested, 1.8% active | inhibition, % at 50 µM;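 active means inhibition above a set limit, 3 SD over mean compound inhibition, cut at about 8.4% in these data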;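 further: 0% = DMSO-only wells with no growth and 100% = 10 µM 1-NA-PP1 full growth; inhibition rescues growth on 5-FOA so higher OD means more RAM inhibition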
Yeast growth inh = yeast BB579 growth reduction in restrictive medium | inhibition, % at 10 µM | S. cerevisiae BB579 growth, OD615, 48 h | AID 804 | 140,000 tested, 0.51% active;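 active means inhibition above a set limit, 3 SD over the mean compound inhibition, cut at about 44% in these data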
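Test system: S. cerevisiae DeaD strain BB579 yeast; Medium: restrictive CSMM-D medium; Compound: one dose, 10 µM compound with 0.25% DMSO; Incubation: 4 h cell preincubation, 48 h compound exposure, 30 °C humidified; Signal: OD at 615 nm; Benchmarks: amphotericin B at 10 µg/mL as positive control.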
INS promoter inh = TRM-6 insulin promoter activity inhibition; TRM-6 cells, insulin promoter-eGFP reporter, imaging; reporter expression induced with tamoxifen; inhibition, % at 2 µM; 130,000 tested, 0.9% active; AID 1273;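 active means inhibition above the mean plus 3 SD, with well images judged a real hit on visual review, cut at about 60% in these data, passing the limit was not always enough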
Yeast life ext = yeast lifespan extension | S. cerevisiae growth with nicotinamide, OD615; deaD strain in restrictive glucose medium | inhibition of the nicotinamide effect, % at 10 µM | 130,000 tested, 0.68% active | AID 775;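 active means inhibition above a set limit, placed 3 SD over the median of all compounds, cut at about 26% in these data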;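 further: 0% = nicotinamide-treated wells and 100% = cells grown without nicotinamide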
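Measured by: optical density (absorbance) at 615 nm; System: modified budding yeast, DeaD strain; Medium: restrictive CSMM-D dextrose medium; Timing: 4 h preincubation then 48 h treatment at 30 °C.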
Insulin prom up = MIN6 insulin promoter up-regulation; MIN6 insulin promoter-GFP reporter, high-content imaging; hits give high values; z-score at 5 µM; 190,000 tested, 0.3% active; AID 1625;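 active means z-score above 3 at 5 µM with at least 500 cells counted in the well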
Starred values were filed as active, the others as inactive.

Screening Nc1c(S(=O)(=O)c2cccs2)c2nc3ccccc3nc2n1Cc1cccs1 returned RAM inhibit 9.1*, Yeast growth inh -54, INS promoter inh 62 and Yeast life ext -6.
Screening COC(=O)CSc1nnnn1-c1cccc2ccccc12 returned RAM inhibit 0, Yeast growth inh -13, INS promoter inh -215, Yeast life ext -26 and Insulin prom up 0.03.
Screening CCOc1ccccc1-c1c2cc(O)c(=O)cc-2oc2cc(O)c(O)cc12 returned RAM inhibit -1, Yeast growth inh 7, Yeast life ext -1 and Insulin prom up 8.1*.
`Cc1cc(=O)oc2cc(OCC(=O)OCC(=O)NCCc3ccccc3)ccc12` gave RAM inhibit 9.2*, INS promoter inh 50 and Insulin prom up -0.12.
Screening O=C(Nc1ccc(N2CCOCC2)cc1)C1CCN(S(=O)(=O)c2ccccc2F)CC1 returned Insulin prom up 0.38.
For Cc1c(Cl)ccc2c1NC(=O)[C@]21N[C@@H](Cc2ccccc2)[C@H]2C(=O)N(c3ccc(F)cc3)C(=O)[C@H]21 the results were RAM inhibit 8.5*, Yeast growth inh -78, INS promoter inh -6, Yeast life ext 6 and Insulin prom up 0.29.
`Cc1ccccc1-c1nn(-c2ccc(F)cc2F)cc1CNC1CC1` gave RAM inhibit 2 and Insulin prom up -0.03.
Clc1ccc(Nc2ncn[nH]2)c(Cl)c1 was read as RAM inhibit 0, INS promoter inh 66* and Insulin prom up -0.02.
COc1cc(NC2c3ccccc3C(=O)N2c2ccc(C)cn2)cc(OC)c1OC (stereo not given) was read as RAM inhibit 1, Yeast growth inh -38 and Yeast life ext 27*.
`CCc1ccccc1NC(=O)Nc1cc(F)ccc1F` gave RAM inhibit 3 and Insulin prom up 0.22.
`COC(=O)C1=C(C(=O)OC)C(c2ccccc2O)c2sc(=O)[nH]c2S1` (stereo not given) gave RAM inhibit 1, Yeast growth inh -44, INS promoter inh 0, Yeast life ext 45* and Insulin prom up 0.04.
COC(=O)c1cc(-c2ccccc2)c2c(=O)n(C)c(=O)n(C)c2n1 was read as RAM inhibit 0 and Insulin prom up -0.04.
COc1ccc(NC(=O)c2nc3nc(C)cc(C(F)F)n3n2)cc1OC was read as RAM inhibit 1, Yeast growth inh 25, INS promoter inh 71*, Yeast life ext -10 and Insulin prom up 0.64.
CCCCOc1ccc(-n2nc(C)cc2C)nn1 was read as RAM inhibit -1, Yeast growth inh -8, INS promoter inh -35, Yeast life ext -9 and Insulin prom up -0.84.
`Cc1nn(-c2ccccc2)c2c1C(c1ccc([N+](=O)[O-])cc1)N1C(=N2)C(=O)Nc2ccccc21` (stereo not given) gave RAM inhibit 5, Yeast growth inh -39, Yeast life ext 2 and Insulin prom up -1.4.
For Cc1cccc(C)c1OCC(O)Cn1nnc2ccccc21 (stereo not given) the results were RAM inhibit 1, Yeast growth inh -40, INS promoter inh 5, Yeast life ext -11 and Insulin prom up 0.29.
For CCN(c1ccccc1)S(=O)(=O)c1ccc(OCc2c(C)noc2C)cc1 the results were RAM inhibit 10*, Yeast growth inh -21, INS promoter inh -17, Yeast life ext -8 and Insulin prom up -0.49.
O=C(COC(=O)c1ccco1)NCC1CCCO1 (stereo not given) was read as RAM inhibit 0, Yeast growth inh 11, INS promoter inh 39, Yeast life ext -10 and Insulin prom up 3*.
For S=C1NC[C@H](CC2CCCCC2)N1CC1CCCCC1 the results were RAM inhibit 2 and Insulin prom up -1.9.
`C=CCNC(=O)C1CC2Cn3c(nc4cc5ccccc5cc43)C2N1C` (stereo not given) gave Insulin prom up 4.4*.
CCCC/C(C)=N/NC(=O)Nc1ccccc1 was read as RAM inhibit 1, Yeast growth inh -45, INS promoter inh 13 and Yeast life ext -22.
Screening Cc1ccnc2nc(C(=O)OCC(=O)Nc3ccccc3C(C)(C)C)nn12 returned RAM inhibit 1, INS promoter inh 43 and Insulin prom up -0.02.
Screening COCCNC(=O)C(=O)N/N=C/c1ccc(C(=O)OC)cc1 returned RAM inhibit 0, INS promoter inh -30 and Insulin prom up 0.45.
For O=[N+]([O-])c1cccc(/C=N/Nc2nc(NCc3ccccc3)nc(N3CCOCC3)n2)c1O the results were RAM inhibit 8 and Insulin prom up 0.71.
CC/C(=N/Nc1cccc(Cl)c1)c1cnnc(SC)n1 was read as RAM inhibit 9.0*, Yeast growth inh -51, INS promoter inh 31, Yeast life ext 3 and Insulin prom up 0.33.
`O=C(NC1CCCC1)C1CCCN(S(=O)(=O)c2cccc3cccnc23)C1` (stereo not given) gave RAM inhibit 8.7*, Yeast growth inh -73, Yeast life ext -4 and Insulin prom up -0.47.
COc1ccc2cc(-c3cc(C(=O)O)c4ccccc4n3)ccc2c1 was read as RAM inhibit -1, Yeast growth inh 37, INS promoter inh 7 and Yeast life ext -13.
`Nc1[nH]n2c(=O)cc(-c3ccccc3)nc2c1N=Nc1ccc2c(c1)OCO2` gave RAM inhibit 10* and Insulin prom up -0.07.
Screening COc1ccc(OC)c(NC(=O)c2cc3c(Cl)nc4ccccc4c3s2)c1 returned RAM inhibit 9.9*, Yeast growth inh -31, INS promoter inh -3 and Yeast life ext 5.
For CCCSc1nc2c3c(sc2c(=O)[nH]1)CC(C)(CC)OC3 (stereo not given) the results were RAM inhibit 8.8* and Insulin prom up -1.1.
COc1ccc(/C=C/c2nnc(NC(=O)COc3ccc(C)cc3)s2)cc1 was read as RAM inhibit 2, Yeast growth inh -48, Yeast life ext 4 and Insulin prom up -0.06.
COC(=O)c1ccc(-n2nnnc2SCC(=O)Nc2ccccc2C(=O)OC)cc1 was read as RAM inhibit 0, Yeast growth inh -24, Yeast life ext -9 and Insulin prom up 0.35.
Screening CCCCCCN1N=C(C)C(C(=O)c2ccc(Cl)cc2)C1=O (stereo not given) returned RAM inhibit -1, Yeast growth inh 87*, Yeast life ext -5 and Insulin prom up 0.02.
`CCCc1nc2ccccc2c2nc(N)nn12` gave RAM inhibit 1, Yeast growth inh -13, INS promoter inh 87*, Yeast life ext -20 and Insulin prom up -0.53.
For Cc1cc(C(=O)NNC(=S)Nc2ccccc2)nn1C the results were RAM inhibit -1 and Insulin prom up 0.42.
Screening C/C(=C\C=C(C#N)C#N)c1cc(C#N)c(N)o1 returned RAM inhibit 1 and Insulin prom up 0.34.
